# Active and inactive are the calls of the source. The rule behind the calls is not given here.
# What was measured:
# Mus musculus [1] = test: Agonist activity at TrkB in C57BL/6J mouse brain lysate assessed as TrkB phosphorylation at Y817 at 5 mg/kg, po administered for 21 days by immunoblotting; format: functional, organism-based; set-up: dose 5 mg/kg
# Summary of the method: (§1)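 Adult male C57BL/6J mice, 8 per group, dosed orally by gavage once daily for 21 days; saline was the vehicle. Brain lysates were immunoblotted with anti-p-TrkA 794 and anti-p-TrkB 817.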
# Mus musculus [2] = test: Neuroprotective activity in C57BL/6J mouse assessed as inhibition of kainic acid-induced caspase 3 activation in hippocampus region at 5 mg/kg, po administered 2 to 8 hrs prior to kainic acid challenge measured after 8 hrs by immunoblotting; format: functional, organism-based; set-up: dose 5 mg/kg
# Mus musculus [3] = test: Toxicity in C57BL/6J mouse assessed as pathological changes in hippocampus at 5 mg/kg, po for 3 weeks; format: organism-based; set-up: dose 5 mg/kg, route oral; conditions: in vivo, 504 h
# Summary of the method: (§2)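 Mice were dosed orally at 5 mg/kg for 3 weeks, with saline-treated controls. Major organs were examined for pathological changes, and a complete blood count was done.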
# [4] = target: BDNF/NT-3 growth factors receptor (Rattus norvegicus) (UniProt Q63604); test: Agonist activity at TrkB in E17 rat primary rat cortical neurons assessed as AKT phosphorylation at Ser 473 at 10 nM after 15 mins by titration assay; format: functional
# Chain of BDNF/NT-3 growth factors receptor (Rattus norvegicus) (Q63604 whole entry): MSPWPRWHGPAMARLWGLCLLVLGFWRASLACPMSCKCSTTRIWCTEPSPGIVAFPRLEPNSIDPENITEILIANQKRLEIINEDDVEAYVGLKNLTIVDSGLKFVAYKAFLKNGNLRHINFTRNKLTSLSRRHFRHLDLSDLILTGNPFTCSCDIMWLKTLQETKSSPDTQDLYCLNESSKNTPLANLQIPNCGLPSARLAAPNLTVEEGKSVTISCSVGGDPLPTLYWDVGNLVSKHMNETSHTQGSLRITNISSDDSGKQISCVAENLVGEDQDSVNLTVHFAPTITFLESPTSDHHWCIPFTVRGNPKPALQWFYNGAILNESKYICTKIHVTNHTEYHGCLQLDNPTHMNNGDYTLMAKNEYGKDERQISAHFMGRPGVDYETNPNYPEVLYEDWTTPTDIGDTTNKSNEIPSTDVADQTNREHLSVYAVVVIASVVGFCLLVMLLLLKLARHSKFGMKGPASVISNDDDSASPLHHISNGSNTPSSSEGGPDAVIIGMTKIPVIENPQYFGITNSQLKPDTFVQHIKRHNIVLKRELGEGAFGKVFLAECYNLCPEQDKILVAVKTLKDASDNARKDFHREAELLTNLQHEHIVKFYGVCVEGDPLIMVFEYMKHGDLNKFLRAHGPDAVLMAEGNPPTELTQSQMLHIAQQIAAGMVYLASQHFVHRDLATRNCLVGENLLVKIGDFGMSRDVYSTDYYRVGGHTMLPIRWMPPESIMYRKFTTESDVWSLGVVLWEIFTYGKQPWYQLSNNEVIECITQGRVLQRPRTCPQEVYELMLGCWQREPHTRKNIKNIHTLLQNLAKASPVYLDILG
# Summary of the method: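 Primary cortical neurons were incubated with graded concentrations, starting at 10 nM, for 15 min. Phospho-Akt Ser473 was measured by sandwich ELISA on 20 µg of lysate. Data come from 2 replicated experiment sets, given as mean ± SEM. Comparisons used one-way ANOVA against control and Student's t-test between compounds.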
# Mus musculus [5] = test: Induction of neurogenesis in C57BL/6J mouse hippocampus dentate gyrus assessed as progenitor cell proliferation at 5 mg/kg, po administered for 21 days by DAPI and BrdU staining based fluorescence microscopy; format: functional, organism-based; set-up: dose 5 mg/kg
# Summary of the method: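 Adult male C57BL/6J mice were gavaged at 5 mg/kg for 21 days and then given BrdU at 50 mg/kg i.p. Mice were perfused with 4% paraformaldehyde 2 h later. Paraffin sections had citrate antigen retrieval and 2 N HCl treatment, then were stained with anti-BrdU-FITC at 4 °C for 16 h and with DAPI. BrdU-positive cells in the dentate gyrus were counted by fluorescence microscopy.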
# Mus musculus [6] = test: Toxicity in C57BL/6J mouse assessed as affect on complete blood count analysis at 5 mg/kg, po for 3 weeks; format: organism-based; set-up: dose 5 mg/kg, route oral; conditions: in vivo, 504 h; summary of the method: as §2
# Mus musculus [7] = test: Agonist activity at TrkA in C57BL/6J mouse brain lysate assessed as TrkA phosphorylation at Y794 at 5 mg/kg, po administered for 21 days by immunoblotting; format: functional, organism-based; set-up: dose 5 mg/kg; summary of the method: as §1
# HEK293 [8] = test: Cytotoxicity against human HEK293 cells assessed as cell death at 50 to 50000 nM after 24 hrs by LDH assay; format: cell-based; conditions: hek293, 24 h, 50 µM
# Mus musculus [9] = test: Agonist activity at TrkB in C57BL/6J mouse brain assessed as TrkB 706 phosphorylation at 1 mg/kg, po at 1 to 2 hrs by immunoblotting; format: functional, organism-based; set-up: dose 1 mg/kg
# Summary of the method: (§3)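 C57BL/6J mice got a single oral dose of 1 mg/kg. Brains were collected at several time points, about 1 to 16 h after dosing. Lysates were immunoblotted for TrkB phosphorylation and for downstream Akt and MAPK phosphorylation.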
# [10] = target: BDNF/NT-3 growth factors receptor (Rattus norvegicus) (UniProt Q63604); test: Agonist activity at TrkB in E16 rat embryonic cortical neurons assessed as inhibition of glutamate-induced caspase 3 activation at 50 to 500 nM after 30 mins followed by 16 hrs of 50 uM glutamate-challenge by ELISA; format: functional
# Summary of the method: (§4)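 Cortical neurons from E16 rat embryos were pretreated with the indicated compound concentrations for 30 min. They were then challenged with 50 µM glutamate for 16 h. Active caspase-3 in the lysates was measured by ELISA.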
# [11] = target: BDNF/NT-3 growth factors receptor (Rattus norvegicus) (UniProt Q63604); test: Agonist activity at TrkB in E17 rat primary cortical neurons assessed as TrkB phosphorylation at 817 at 500 nM after 15 mins by immunoblotting; format: functional, cell-based; conditions: Cerebral cortex neuron
# Summary of the method: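 Rat cortical neurons from E17 embryos, 13 DIV, were treated with 500 nM compound for 15 min. Lysates were run on 10% SDS-PAGE and immunoblotted with p-TrkB Y817 antibody at 1:20,000–40,000.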
# Mus musculus [12] = test: Antidepressant activity in C57BL/6J mouse assessed as decrease in immobility at 5 mg/kg, po administered for 21 days measured last 4 mins of total 6 mins observation time by forced swim test; format: functional, organism-based; set-up: dose 5 mg/kg
# Summary of the method: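 Male C57BL/6J mice, 2–3 months old, were gavaged with saline or compound at 5 mg/kg for 21 days. Mice were acclimated to the test room for 2 days. There was no pre-swim. Each mouse swam for 6 min in a 16 cm cylinder of water 14 cm deep at 24 °C. Immobility was scored blind over the last 4 min; mean ± SEM, ANOVA.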
# Mus musculus [13] = test: Neuroprotective activity in C57BL/6J mouse assessed as inhibition of kainic acid-induced caspase 3 activation in hippocampus region at 5 mg/kg, po administered 2 to 8 hrs prior to kainic acid challenge measured after 4 hrs by immunoblotting; format: functional, organism-based; set-up: dose 5 mg/kg
# Mus musculus [14] = test: Toxicity in C57BL/6J mouse assessed as pathological changes in brain cortex at 5 mg/kg, po for 3 weeks; format: organism-based; set-up: dose 5 mg/kg, route oral; conditions: in vivo, 504 h; summary of the method: as §2
# [15] = target: BDNF/NT-3 growth factors receptor (Rattus norvegicus) (UniProt Q63604); test: Agonist activity at TrkB in E16 rat embryonic cortical neurons assessed as inhibition of glutamate-induced caspase 3 activation at 10 nM after 30 mins followed by 16 hrs of 50 uM glutamate-challenge by ELISA; format: functional; summary of the method: as §4
# Mus musculus [16] = test: Toxicity in C57BL/6J mouse assessed as pathological changes in lungs at 5 mg/kg, po for 3 weeks; format: organism-based; set-up: dose 5 mg/kg, route oral; conditions: in vivo, 504 h; summary of the method: as §2
# Mus musculus [17] = test: Toxicity in C57BL/6J mouse assessed as pathological changes in liver at 5 mg/kg, po for 3 weeks; format: organism-based; set-up: dose 5 mg/kg, route oral; conditions: in vivo, 504 h; summary of the method: as §2
# Mus musculus [18] = test: Neuroprotective activity in TrkB F616A knock in mouse assessed as inhibition of kainic acid-induced caspase 3 activation in brain homogenates at 5 mg/kg, po administered 4 hrs prior to kainic acid challenge measured after 4 days by immunoblotting in presence of TrkB F616A inhibitor 1NMPP1; format: functional, organism-based; set-up: dose 5 mg/kg
# Summary of the method: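 TrkB F616A knock-in mice, 2–3 months old, were given 1NMPP1 at 25 µM in drinking water one day beforehand. They were then gavaged with compound at 5 mg/kg, followed 4 h later by kainic acid at 20 mg/kg. Brains were taken 4 days later, homogenized and ultracentrifuged. 40 µg of supernatant was immunoblotted.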
# [19] = Cytotoxicity at E17 rat primary cortical neurons assessed as cell death at 5 uM by LDH assay; format: cell-based; conditions: cerebral cortex neuron
# Mus musculus [20] = test: Toxicity in C57BL/6J mouse assessed as pathological changes in muscle at 5 mg/kg, po for 3 weeks; format: organism-based, Muscle tissue; set-up: dose 5 mg/kg, route oral; conditions: in vivo, 504 h; summary of the method: as §2
# Mus musculus [21] = test: Toxicity in C57BL/6J mouse assessed as pathological changes in intestine at 5 mg/kg, po for 3 weeks; format: organism-based; set-up: dose 5 mg/kg, route oral; conditions: in vivo, 504 h; summary of the method: as §2
# Mus musculus [22] = test: Toxicity in C57BL/6J mouse assessed as pathological changes in heart at 5 mg/kg, po for 3 weeks; format: organism-based; set-up: dose 5 mg/kg, route oral; conditions: in vivo, 504 h; summary of the method: as §2
# Mus musculus [23] = test: Agonist activity at TrkB in C57BL/6J mouse brain assessed as TrkB 706 phosphorylation at 1 mg/kg, po at 1 hr by immunoblotting; format: functional, organism-based; set-up: dose 1 mg/kg; summary of the method: as §3
# Mus musculus [24] = test: Toxicity in C57BL/6J mouse assessed as pathological changes in kidney at 5 mg/kg, po for 3 weeks; format: organism-based; set-up: dose 5 mg/kg, route oral; conditions: in vivo, 504 h; summary of the method: as §2
# HEK293 [25] = test: Cytotoxicity against human HEK293 cells assessed as inhibition of cell proliferation at up to 50 uM by MTT assay; format: cell-based
# Mus musculus [26] = test: Antidepressant activity in TrkB F616A knock in mouse assessed as reduction of immobility time at 5 mg/kg, po administered for 21 days by forced swim test assay in presence of TrkB F616A inhibitor 1NMPP1; format: functional, organism-based; set-up: dose 5 mg/kg
# Mus musculus [27] = test: Neuroprotective activity in po dosed C57BL/6J mouse assessed as TrkB phosphorylation in brain by titration assay; format: functional, organism-based
# Mus musculus [28] = test: Toxicity in C57BL/6J mouse assessed as pathological changes in testis at 5 mg/kg, po for 3 weeks; format: organism-based; set-up: dose 5 mg/kg, route oral; conditions: in vivo, 504 h; summary of the method: as §2
# Mus musculus [29] = test: Toxicity in C57BL/6J mouse assessed as pathological changes in spleen at 5 mg/kg, po for 3 weeks; format: organism-based; set-up: dose 5 mg/kg, route oral; conditions: in vivo, 504 h; summary of the method: as §2
structure (smiles),measurement,setting,value
"O=c1cc(-c2ccccc2)oc2c(O)c(O)ccc12 [7,8-DIHYDROXYFLAVONE]",Activity,Mus musculus [1],Active
same,inhibition,Mus musculus [2],Active
same,Activity,Mus musculus [3],Non-toxic
same,Activity,[4],Active
same,Activity,Mus musculus [5],Active
same,Activity,Mus musculus [6],Non-toxic
same,Activity,Mus musculus [7],inactive
same,Activity,HEK293 [8],Non-toxic
same,Activity,Mus musculus [9],Active
same,Activity,[10],Active
same,Activity,[11],Active
same,Activity,Mus musculus [12],Active
same,inhibition,Mus musculus [13],Active
same,Activity,Mus musculus [14],Non-toxic
same,inhibition,[15],Active
same,Activity,Mus musculus [16],Non-toxic
same,Activity,Mus musculus [17],Non-toxic
same,inhibition,Mus musculus [18],inactive
same,Activity,[19],Non-toxic
same,Activity,Mus musculus [20],Non-toxic
same,Activity,Mus musculus [21],Non-toxic
same,Activity,Mus musculus [22],Non-toxic
same,Activity,Mus musculus [23],Active
same,Activity,Mus musculus [24],Non-toxic
same,Activity,HEK293 [25],Non-toxic
same,Activity,Mus musculus [26],inactive
same,Activity,Mus musculus [27],Dose-dependent effect
same,Activity,Mus musculus [28],Non-toxic
same,Activity,Mus musculus [29],Non-toxic

# — ChEMBL document CHEMBL1800034, “A synthetic 7,8-dihydroxyflavone derivative promotes neurogenesis and exhibits potent antidepressant effect” (J Med Chem, 2010)
